Assay results collected from several papers.
Protocols differ between the studies behind these lines.
Read-out: cell growth or viability

SMILES	cell line	test	setting	quantity	result
C=CC(=O)NC1CCN(c2ncc3ncnc(Nc4ccc(Oc5ccc6c(c5)ncn6C)c(C)c4)c3n2)CC1	MKN-7			EC50	0.00659 µM
CCOC(=O)c1nn(-c2cccc(Cl)c2)/c(=N/N=C(\C)c2ccc(NC(=O)c3ccc(Cl)cc3)cc2)s1	HepG2	MTT	10 µM	viability	4.04%
O=C(C=Cc1ccccc1)Nc1ccc(Oc2nnc(-c3ccc(Cl)cc3)c3ccccc23)cc1	HepG2	MTT	2.5 µM	cell death	87.9%
CC(C)(C)c1cnc(CSc2cnc(NC(=O)C3CCN(C(=O)CCCSc4cccc5c4C(=O)N(C4CCC(=O)NC4=O)C5=O)CC3)s2)o1 (stereo not drawn)	HH	CCK-8	0.2 µM	viability	96.7%
CCOC(Cn1nc(/C=C/C(=O)N2CCC(OC)CC2)c2cnc(NC)nc21)OCC	OE33	resazurin	5 days	EC50	> 30 µM
CCOC(=O)c1nn(-c2cccc(Cl)c2)/c(=N/N=C(\C)c2ccc(NC(=O)c3ccccc3)cc2)s1	HepG2	MTT	0.625 µM	viability	3.18%
CNc1ncc2c(/C=C/C(=O)N3CCC(OC)CC3)nn(Cc3ccccc3C(F)(F)F)c2n1	OE33	resazurin	5 days	EC50	11.4 µM
CC(C)(C)c1cnc(CSc2cnc(NC(=O)C3CCN(CCCCCCCCSc4cccc5c4C(=O)N(C4CCC(=O)NC4=O)C5=O)CC3)s2)o1 (stereo not drawn)	HH	CCK-8	0.15 µM	viability	16.5%
O=C(Nc1ccc(Oc2nnc(-c3ccc(Cl)cc3)c3ccccc23)cc1)c1ccccc1	HepG2	MTT	78 nM	cell death	3.97%
CNc1ncc2c(/C=C/C(=O)N3CCCC(N(C)C)C3)nn(CC3CCCC3)c2n1 (stereo not drawn)	OE33	resazurin	5 days	EC50	17.7 µM
CC(=NNC(=O)c1ccccc1Cl)c1ccc(Nc2nnc(-c3ccc(Cl)cc3)c3ccccc23)cc1	HepG2	MTT	0.312 µM	cell death	19.8%
CC(C)(C)c1cnc(CSc2cnc(NC(=O)C3CCN(CCCCSc4cccc5c4C(=O)N(C4CCC(=O)NC4=O)C5=O)CC3)s2)o1 (stereo not drawn)	HH	CCK-8	50 nM	viability	96.8%
CNc1ncc2c(/C=C/C(=O)N3CCC(c4ccccc4)CC3)nn(CC3CCCC3)c2n1	OE33	resazurin	5 days	EC50	> 30 µM
CC(=NNC(=S)Nc1ccccc1)c1ccc(Nc2nnc(-c3ccc(Cl)cc3)c3ccccc23)cc1	HepG2	MTT	5 µM	cell death	95.1%
CNc1ncc2c(/C=C/C(=O)N3CCC(O)CC3)nn(CC3CCCC3)c2n1	OE33	resazurin	5 days	EC50	> 30 µM
CC(C)(C)c1cnc(CSc2cnc(NC(=O)C3CCN(C(=O)COCCOCCSc4cccc5c4C(=O)N(C4CCC(=O)NC4=O)C5=O)CC3)s2)o1 (stereo not drawn)	HH	CCK-8	0.1 µM	viability	100%
O=C(Nc1ccc(Oc2nnc(-c3ccc(Cl)cc3)c3ccccc23)cc1)c1cccc([N+](=O)[O-])c1	HepG2	MTT	5 µM	cell death	94.8%
CNc1ncc2c(/C=C/C(=O)N3CCOCC3)nn(CC3CCCC3)c2n1	OE33	resazurin	5 days	EC50	> 30 µM
CC(C)(C)c1cnc(CSc2cnc(NC(=O)C3CCN(CCCCCCCCSc4cccc5c4CN(C4CCC(=O)NC4=O)C5=O)CC3)s2)o1 (stereo not drawn)	HH	CCK-8	0.5 µM	viability	0%
Nc1ncnc2c1c(/C=C/C(=O)N1CCC(O)CC1)nn2CC1CCCC1	OE33	resazurin	5 days	EC50	> 30 µM
CC(=NNC(=O)c1cccnc1)c1ccc(Nc2nnc(-c3ccc(Cl)cc3)c3ccccc23)cc1	HepG2	MTT	5 µM	cell death	96.8%
CC(C)(C)c1cnc(CSc2cnc(NC(=O)C3CCN(CCCCCCCSc4cccc5c4C(=O)N(C4CCC(=O)NC4=O)C5=O)CC3)s2)o1 (stereo not drawn)	HH	CCK-8	0.15 µM	viability	76.7%
CNc1ncc2c(/C=C/C(=O)N3CCC(OC)CC3)nn(CC3OCCO3)c2n1	OE33	resazurin	5 days	EC50	> 30 µM
CC(=NNC(N)=S)c1ccc(Nc2nnc(-c3ccc(Cl)cc3)c3ccccc23)cc1	HepG2	MTT	10 µM, 24 h	viability	7.32%
